According to ChEMBL document CHEMBL2417520, “Synthesis and biological evaluation of amino analogs of Ludartin: potent and selective cytotoxic agents” (Bioorg Med Chem Lett, 2013):
pIC50: −log10 of the molar value.

Assays:
PC-3 [1] = assay: Cytotoxicity against human PC3 cells assessed as cell growth inhibition at 50 uM after 48 hrs by sulphorhodamine B assay; type: functional; details: PC-3, 48 h, read-out: GI
How it was run: (§1)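 Single-concentration screen of analogs at 50 µM for 48 h on overnight-adhered cells maintained in RPMI-1640/10% FBS at 37 °C, 5% CO2. Cells were fixed with ice-cold TCA (60 min) and stained 30 min with 0.4% SRB in 1% acetic acid. Bound dye was dissolved in 10 mM Tris and OD read at 570 nm, expressed as % growth inhibition.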

THP-1 [2] = assay: Cytotoxicity against human THP1 cells assessed as cell growth inhibition at 50 uM after 48 hrs by sulphorhodamine B assay; type: functional; details: THP-1, 48 h, read-out: GI; how it was run: as §1
PC-3 [3] = assay: Ratio of ludartin IC50 to compound IC50 for human PC3 cells; type: functional
PC-3 [4] = assay: Cytotoxicity against human PC3 cells assessed as cell growth inhibition after 48 hrs by sulphorhodamine B assay; type: functional, cell-based; details: PC-3, 48 h
How it was run: (§2)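 Cells grown in RPMI-1640 with 10% FBS and penicillin/streptomycin at 37 °C under 5% CO2, then allowed to adhere overnight. Only analogs giving >50% inhibition at 50 µM were retested at 10–100 µM for 48 h. Cells were fixed with cold TCA and stained with 0.4% SRB in 1% acetic acid. Dye was solubilised in 10 mM Tris and read at 570 nm to give IC50.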

HCT-116 [5] = assay: Cytotoxicity against human HCT116 cells assessed as cell growth inhibition at 50 uM after 48 hrs by sulphorhodamine B assay; type: functional; details: HCT-116, 48 h, read-out: GI; how it was run: as §1
A549 [6] = assay: Cytotoxicity against human A549 cells assessed as cell growth inhibition after 48 hrs by sulphorhodamine B assay; type: functional, cell-based; details: A549, 48 h; how it was run: as §2
A549 [7] = assay: Cytotoxicity against human A549 cells assessed as cell growth inhibition at 50 uM after 48 hrs by sulphorhodamine B assay; type: functional; details: A549, 48 h, read-out: GI; how it was run: as §1
HCT-116 [8] = assay: Cytotoxicity against human HCT116 cells assessed as cell growth inhibition after 48 hrs by sulphorhodamine B assay; type: functional, cell-based; details: HCT-116, 48 h; how it was run: as §2
THP-1 [9] = assay: Cytotoxicity against human THP1 cells assessed as cell growth inhibition after 48 hrs by sulphorhodamine B assay; type: functional, cell-based; details: THP-1, 48 h; how it was run: as §2
A549 [10] = assay: Ratio of ludartin IC50 to compound IC50 for human A549 cells; type: functional

| SMILES | inhibition of growth at 50 µM (PC-3 [1]) [%] | inhibition of growth at 50 µM (THP-1 [2]) [%] | Ratio IC50 (PC-3 [3]) | pIC50 (PC-3 [4]) | inhibition of growth at 50 µM (HCT-116 [5]) [%] | pIC50 (A549 [6]) | inhibition of growth at 50 µM (A549 [7]) [%] | pIC50 (HCT-116 [8]) | pIC50 (THP-1 [9]) | Ratio IC50 (A549 [10]) |
| --- | --- | --- | --- | --- | --- | --- | --- | --- | --- | --- |
| CC1=C2C[C@H]3O[C@@]3(C)[C@@H]2[C@H]2OC(=O)[C@@H](Cn3ncc4ccc([N+](=O)[O-])cc43)[C@@H]2CC1 | 99 | 63 | 3 | 5.66 | 86 | 4.46 | 84 | 4.77 | 4.54 | – |
| CCN(CC)C[C@@H]1C(=O)O[C@H]2[C@H]1CCC(C)=C1C[C@H]3O[C@@]3(C)[C@@H]12 | 56 | 98 | – | 4.49 | 95 | 4.66 | 73 | 5.43 | 5.46 | – |
| CC1=C2C[C@H]3O[C@@]3(C)[C@@H]2[C@H]2OC(=O)[C@@H](Cn3cncn3)[C@@H]2CC1 | 66 | 83 | – | 4.46 | 70 | 4.49 | 69 | 4.70 | 4.82 | – |
| CC1=C2C[C@H]3O[C@@]3(C)[C@@H]2[C@H]2OC(=O)[C@@H](Cn3nc4ccccc4n3)[C@@H]2CC1 | 40 | 15 | – | – | 13 | – | 25 | – | – | – |
| CNC[C@@H]1C(=O)O[C@H]2[C@H]1CCC(C)=C1C[C@H]3O[C@@]3(C)[C@@H]12 | 12 | 25 | – | – | 16 | – | 10 | – | – | – |
| CC1=C2C[C@H]3O[C@@]3(C)[C@@H]2[C@H]2OC(=O)[C@@H](Cn3ncc4cc([N+](=O)[O-])ccc43)[C@@H]2CC1 | 52 | 72 | – | 4.47 | 57 | 5.59 | 99 | 4.40 | 4.51 | 3 |
| CCNC[C@@H]1C(=O)O[C@H]2[C@H]1CCC(C)=C1C[C@H]3O[C@@]3(C)[C@@H]12 | 43 | 68 | – | – | 36 | – | 20 | – | 4.54 | – |
| CCCNC[C@@H]1C(=O)O[C@H]2[C@H]1CCC(C)=C1C[C@H]3O[C@@]3(C)[C@@H]12 | 17 | 23 | – | – | 2 | – | 39 | – | – | – |
| CC1=C2C[C@H]3O[C@@]3(C)[C@@H]2[C@H]2OC(=O)[C@@H](Cn3ccnc3)[C@@H]2CC1 | 53 | 36 | – | – | 42 | – | 0 | – | – | – |
| C#CCNC[C@@H]1C(=O)O[C@H]2[C@H]1CCC(C)=C1C[C@H]3O[C@@]3(C)[C@@H]12 | 33 | 40 | – | – | 4 | – | 36 | – | – | – |
| CCCCNC[C@@H]1C(=O)O[C@H]2[C@H]1CCC(C)=C1C[C@H]3O[C@@]3(C)[C@@H]12 | 14 | 28 | – | – | 4 | – | 0 | – | – | – |
| C=C1C(=O)O[C@H]2[C@H]1CCC(C)=C1C[C@H]3O[C@@]3(C)[C@@H]12 [LUDARTIN] | 97 | 98 | – | 5.12 | 97 | 5.13 | 97 | 5.16 | 5.51 | – |
| C=CCNC[C@@H]1C(=O)O[C@H]2[C@H]1CCC(C)=C1C[C@H]3O[C@@]3(C)[C@@H]12 | 16 | 39 | – | – | 28 | – | 0 | – | – | – |
| CC1=C2C[C@H]3O[C@@]3(C)[C@@H]2[C@H]2OC(=O)[C@@H](CN3CCCC3)[C@@H]2CC1 | 11 | 67 | – | – | 15 | – | 0 | – | 4.59 | – |
| CC1=C2C[C@H]3O[C@@]3(C)[C@@H]2[C@H]2OC(=O)[C@@H](CNCc3ccc(F)cc3)[C@@H]2CC1 | 64 | 26 | – | – | 0 | – | 16 | – | – | – |
| CC1=C2C[C@H]3O[C@@]3(C)[C@@H]2[C@H]2OC(=O)[C@@H](CN3CCCCC3)[C@@H]2CC1 | 85 | 93 | – | 4.64 | 90 | 4.77 | 87 | 5.40 | 5.41 | – |
| CC1=C2C[C@H]3O[C@@]3(C)[C@@H]2[C@H]2OC(=O)[C@@H](Cn3cnc([N+](=O)[O-])c3)[C@@H]2CC1 | 15 | 32 | – | – | 30 | – | 0 | – | – | – |
| CC1=C2C[C@H]3O[C@@]3(C)[C@@H]2[C@H]2OC(=O)[C@@H](CN3CCOCC3)[C@@H]2CC1 | 59 | 97 | – | – | 58 | – | 42 | – | 5.55 | – |
